Each structure is given as a SMILES string.

Consider 30 compounds from ChEMBL document CHEMBL1143052, “Synthesis, antimicrobial, and QSAR studies of substituted benzamides” (2007).

One test deals with Staphylococcus aureus. Description: Antibacterial activity against Staphylococcus aureus MTCC 2901 after 24 hrs.
The subject of a further test is Escherichia coli. Description: Antibacterial activity against Escherichia coli MTCC 1652 after 24 hrs. The format is functional. In short, it runs like this: (§1)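 Serial broth dilution in double-strength nutrient broth-I.P. Bacteria were grown for 24 h at 37 °C. A DMSO stock was diluted into 1 mL broth tubes to span 5–0.156, then inoculated with a saline suspension of the organism. Tubes were incubated at 37 °C for 24 h and MIC was read. Extra dilutions of the stock then set the exact MIC.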

The next test concerns Aspergillus parasiticus. In words: Antifungal activity against Aspergillus parasiticus MTCC 8189 by serial dilution method. The format is functional. In short, it runs like this:
(§2)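 Broth serial dilution against the fungus in Sabouraud dextrose broth-I.P., run like the antibacterial assay. Compounds came from a DMSO stock, and MIC was determined.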

The next test concerns Bacillus subtilis. In words: Antibacterial activity against Bacillus subtilis MTCC 2063 after 24 hrs. Type of test: functional. In short, it runs like this: as §1
The next test concerns Aspergillus ficuum. Description: Antifungal activity against Aspergillus ficuum MTCC 8184 by serial dilution method. Type of test: functional. The essentials:
as §2

Regarding `O=C(Nc1ccccc1O)c1ccccc1Cl`, the “-log(1/MIC)” value in the test with Staphylococcus aureus was 1.3; with Aspergillus parasiticus, 1.3; in the test on Aspergillus ficuum, 1.6. In addition, the entries for the “pMIC, log(1/MIC)” value with Escherichia coli and in the test with Bacillus subtilis were 1.2 and 1, respectively.

`COC(=O)c1cccc(O)c1NC(=O)c1ccccc1OCc1ccccc1`: the “-log(1/MIC)” value in the test on Staphylococcus aureus was 1.48; in the test on Aspergillus parasiticus it was 1.83; in the test on Aspergillus ficuum it was 1.78. Also, the “pMIC, log(1/MIC)” value was 1.35 in the test on Escherichia coli and 1.48 in the test with Bacillus subtilis.

Take `O=C(Nc1ccc(O)cc1)c1ccccc1Cl`: the entries for the “-log(1/MIC)” value with Staphylococcus aureus, in the test on Aspergillus parasiticus and in the test with Aspergillus ficuum were 1.3, 1.31 and 1.6, respectively. Also, the figures for the “pMIC, log(1/MIC)” value in the test on Escherichia coli and in the test on Bacillus subtilis were 1.17 and 1, respectively.

`O=C(Nc1ccc(O)cc1)c1cc([N+](=O)[O-])ccc1Cl`: the entries for the “-log(1/MIC)” value in the test on Staphylococcus aureus, in the test with Aspergillus parasiticus and in the test on Aspergillus ficuum were 1.37, 1.58 and 1.58, respectively. Also, the “pMIC, log(1/MIC)” value in the test on Escherichia coli and with Bacillus subtilis was 1.27 in each case.

Turning to `COc1cccc(C(=O)Nc2ccc(O)cc2)c1[N+](=O)[O-]`, the entries for the “-log(1/MIC)” value in the test with Staphylococcus aureus, in the test with Aspergillus parasiticus and with Aspergillus ficuum were 1.36, 1.53 and 1.36, respectively. Besides, the “pMIC, log(1/MIC)” value with Escherichia coli and with Bacillus subtilis was 1.26 in each case.

Turning to `O=C(Nc1ccccc1O)c1ccccc1`, the “-log(1/MIC)” value with Staphylococcus aureus was 1.11; with Aspergillus parasiticus, 1.23; with Aspergillus ficuum, 1.43. The figures for the “pMIC, log(1/MIC)” value in the test on Escherichia coli and in the test with Bacillus subtilis were 1.23 and 0.93, respectively.

As to `Cc1cccc(C(=O)Nc2ccccc2O)c1`, the “-log(1/MIC)” value came out at 1.16 in the test with Staphylococcus aureus, 1.3 in the test on Aspergillus parasiticus and 1.56 with Aspergillus ficuum. The “pMIC, log(1/MIC)” value with Escherichia coli is listed as 1.26; in the test with Bacillus subtilis it was 0.96.

With `O=C(Nc1ccccc1O)c1c(O)ccc2ccccc12`, the “-log(1/MIC)” value is on record as 1.23 in the test on Staphylococcus aureus, 1.35 in the test on Aspergillus parasiticus and 1.65 in the test with Aspergillus ficuum. The results for the “pMIC, log(1/MIC)” value with Escherichia coli and in the test on Bacillus subtilis were 1.29 and 1.35, respectively.

In the case of `O=C(Nc1ccccc1)c1ccc2ccccc2c1O`, the “-log(1/MIC)” value in the test with Staphylococcus aureus stood at 1.26; in the test on Aspergillus parasiticus, 1.3; in the test on Aspergillus ficuum, 1.44. In addition, the “pMIC, log(1/MIC)” value in the test with Escherichia coli came out at 1.17; in the test with Bacillus subtilis, 1.13.

As to `O=C(/C=C/c1ccccc1)Nc1ccc(O)cc1`, the “-log(1/MIC)” value with Staphylococcus aureus is on record as 1.28; in the test on Aspergillus parasiticus, 1.58; in the test on Aspergillus ficuum, 1.58. Besides, the “pMIC, log(1/MIC)” value was determined as 1.16 with Escherichia coli and 0.98 in the test on Bacillus subtilis.

On to `Cc1cccc(C(=O)Nc2ccc(O)cc2)c1`, for which the results for the “-log(1/MIC)” value with Staphylococcus aureus, in the test with Aspergillus parasiticus and with Aspergillus ficuum were 1.26, 1.26 and 1.56, respectively. The “pMIC, log(1/MIC)” value in the test with Escherichia coli was found to be 1.2; with Bacillus subtilis, 1.04.

`O=C(Nc1ccccc1O)c1ccc2ccccc2c1O`: the “-log(1/MIC)” value in the test with Staphylococcus aureus worked out at 1.25; with Aspergillus parasiticus it was 1.62; in the test with Aspergillus ficuum, 1.58. Moreover, the results for the “pMIC, log(1/MIC)” value in the test on Escherichia coli and in the test on Bacillus subtilis were 1.21 and 1.2, respectively.

On to `O=C(Nc1ccc(O)cc1)c1ccccc1`, for which the “-log(1/MIC)” value is reported as 1.23 with Staphylococcus aureus, 1.24 in the test on Aspergillus parasiticus and 1.53 in the test with Aspergillus ficuum. Moreover, the “pMIC, log(1/MIC)” value in the test with Escherichia coli turned out to be 1.23; with Bacillus subtilis it was 0.93.

Take `Cc1ccc(C(=O)Nc2ccccc2O)cc1`: the “-log(1/MIC)” value in the test on Staphylococcus aureus came to 1.16; in the test with Aspergillus parasiticus it was 1.26; in the test with Aspergillus ficuum, 1.56. In addition, the results for the “pMIC, log(1/MIC)” value with Escherichia coli and with Bacillus subtilis were 1.2 and 0.96, respectively.

Regarding `O=C(Nc1ccccc1O)c1cccc(Cl)c1`, the “-log(1/MIC)” value is reported as 1.16 with Staphylococcus aureus, 1.3 in the test on Aspergillus parasiticus and 1.6 with Aspergillus ficuum. Besides, the “pMIC, log(1/MIC)” value in the test on Escherichia coli amounted to 1.2; with Bacillus subtilis, 1.1.

For the compound `O=C(Nc1ccccc1O)c1cc([N+](=O)[O-])ccc1Cl`, the results for the “-log(1/MIC)” value in the test with Staphylococcus aureus, in the test on Aspergillus parasiticus and with Aspergillus ficuum were 1.26, 1.52 and 1.67, respectively. In addition, the “pMIC, log(1/MIC)” value came out at 1.2 with Escherichia coli and 1.07 with Bacillus subtilis.

`COc1cccc(C(=O)Nc2ccccc2O)c1[N+](=O)[O-]`: the figures for the “-log(1/MIC)” value in the test with Staphylococcus aureus, with Aspergillus parasiticus and in the test with Aspergillus ficuum were 1.41, 1.71 and 1.71, respectively. Besides, the “pMIC, log(1/MIC)” value in the test with Escherichia coli and with Bacillus subtilis was 1.41 in each case.

Consider `Cc1ccc(C(=O)Nc2ccc(O)cc2)cc1`, for which the “-log(1/MIC)” value with Staphylococcus aureus is 1.26; with Aspergillus parasiticus, 1.32; with Aspergillus ficuum it was 1.56. For the same compound, the “pMIC, log(1/MIC)” value in the test with Escherichia coli came out at 1.26; with Bacillus subtilis it was 0.96.

Take `O=C(Nc1ccccc1)c1ccccc1OCc1ccccc1`: the “-log(1/MIC)” value in the test with Staphylococcus aureus came out at 1.39; with Aspergillus parasiticus, 1.69; in the test on Aspergillus ficuum it was 1.69. In addition, the “pMIC, log(1/MIC)” value in the test on Escherichia coli and with Bacillus subtilis was 1.3 in each case.

Turning to `O=C(Nc1ccccc1)c1cc([N+](=O)[O-])ccc1Cl`, the “-log(1/MIC)” value in the test with Staphylococcus aureus is given as 1.35; in the test on Aspergillus parasiticus it was 1.42; in the test with Aspergillus ficuum, 1.55. Moreover, the “pMIC, log(1/MIC)” value with Escherichia coli is 1.2; in the test on Bacillus subtilis it was 1.15.

With `O=C(Nc1ccc(O)cc1)c1cccc(Cl)c1`, the figures for the “-log(1/MIC)” value in the test with Staphylococcus aureus, with Aspergillus parasiticus and in the test with Aspergillus ficuum were 1.3, 1.3 and 1.6, respectively. Also, the “pMIC, log(1/MIC)” value is 1.17 in the test on Escherichia coli and 1 in the test on Bacillus subtilis.

Regarding `O=C(Nc1ccc(O)cc1)c1cc([N+](=O)[O-])cc([N+](=O)[O-])c1`, the “-log(1/MIC)” value in the test with Staphylococcus aureus came to 1.38; in the test with Aspergillus parasiticus it was 1.69; with Aspergillus ficuum, 1.69. Further, the “pMIC, log(1/MIC)” value in the test on Escherichia coli and with Bacillus subtilis was 1.38 in each case.

Turning to `O=C(Nc1ccccc1O)c1ccccc1O`, the “-log(1/MIC)” value with Staphylococcus aureus amounted to 1.26; with Aspergillus parasiticus it was 1.2; in the test with Aspergillus ficuum, 1.45. Moreover, the “pMIC, log(1/MIC)” value with Escherichia coli is 1.12; in the test with Bacillus subtilis, 0.96.

As for `O=C(Nc1ccccc1)c1c(O)ccc2ccccc12`, the “-log(1/MIC)” value with Staphylococcus aureus is 1.35; with Aspergillus parasiticus, 1.65; with Aspergillus ficuum it was 1.65. Moreover, the “pMIC, log(1/MIC)” value in the test on Escherichia coli and in the test with Bacillus subtilis was 1.35 in each case.

Turning to `O=C(Nc1ccc(O)cc1)c1c(O)ccc2ccccc12`, the “-log(1/MIC)” value in the test on Staphylococcus aureus amounted to 1.23; with Aspergillus parasiticus it was 1.65; in the test on Aspergillus ficuum, 1.65. Also, the “pMIC, log(1/MIC)” value in the test with Escherichia coli and with Bacillus subtilis was 1.35 in each case.

Consider `O=C(Nc1ccc(O)cc1)c1ccc2ccccc2c1O`, for which the “-log(1/MIC)” value is reported as 1.32 with Staphylococcus aureus, 1.62 in the test on Aspergillus parasiticus and 1.57 with Aspergillus ficuum. Also, the “pMIC, log(1/MIC)” value with Escherichia coli is listed as 1.22; in the test with Bacillus subtilis it was 1.25.

Take `O=C(Nc1ccccc1O)c1cc([N+](=O)[O-])cc([N+](=O)[O-])c1`: the results for the “-log(1/MIC)” value with Staphylococcus aureus, in the test on Aspergillus parasiticus and in the test on Aspergillus ficuum were 1.38, 1.69 and 1.58, respectively. Moreover, the “pMIC, log(1/MIC)” value in the test on Escherichia coli and with Bacillus subtilis was 1.38 throughout.

Turning to `O=C(O)c1cn(C2CC2)c2cc(N3CCNCC3)c(F)cc2c1=O` [CIPROFLOXACIN], the “-log(1/MIC)” value in the test on Staphylococcus aureus and in the test with Escherichia coli was 3.33 in each case. In addition, the “pMIC, log(1/MIC)” value in the test with Bacillus subtilis came out at 3.33.

In the case of `O=C(Nc1ccc(O)cc1)c1ccccc1O` [OSALMID], the entries for the “-log(1/MIC)” value in the test on Staphylococcus aureus, with Aspergillus parasiticus and with Aspergillus ficuum were 1.26, 1.26 and 1.56, respectively. The “pMIC, log(1/MIC)” value in the test on Escherichia coli amounted to 1.2; in the test with Bacillus subtilis it was 0.96.

`O=C(O)c1ccccc1O` [SALICYLIC ACID]: the “-log(1/MIC)” value with Aspergillus parasiticus and with Aspergillus ficuum was 3.1 in each case.
